Source: PubChem (Broad Institute)
FN deposit inh = fibronectin deposition inhibition. AH1F fibroblasts, Alexa488-fibronectin deposition fluorescence, overnight. inhibition, % at 12.6 µM. 350,000 tested, 0.086% active;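 active = mean inhibition across replicates of 30% or more, regardless of how many single replicates reach that level; inconclusive = mean under 30% yet at least half of replicates reach 30%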;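 note: positive control wells lacked labelled fibronectin entirely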
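Assay system: AH1F fibroblasts / Quantity: 10000 cells per well / Medium: DMEM plus 2% serum, read in PBS / Reagent: labelled fibronectin 24 nM / Dosing: single dose, pinned / Times: 1 h cell attachment, overnight exposure to compound and label / Signal: fluorescence, ex 485 nm, em 525 nm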
Xi reactivation = reactivates the inactive X chromosome in mouse fibroblasts | XiGFP mouse fibroblasts, % GFP-positive cells imaging, 3 d; cells co-treated with 5-aza-dC sensitizer; scaled so ellipticine positive control = 100% | activation, % at 7.58 µM | 360,000 tested, 0.055% active | AID 743238;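 active = mean normalized replicate activation at least 10% and every replicate at or above 10%; inconclusive = only one of the two criteria met; inactive = mean below 10% and not all replicates reach 10%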;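 note: 0% = median of on-plate neutral control wells and 100% = ellipticine 6 µM median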
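System: SV40-immortalized XiGFP fibroblast cells, line 68-5-11 / Incubation: 3-day compound exposure, then 15 min fixation at room temperature / Compound: single concentration per compound, delivered by pin transfer / Buffer or medium: DMEM plus 5-aza-dC sensitizer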
CaV13 ICDI inh = Disruptors of the CACNA1D IQ motif to Ca2+-dependent inactivation inhibitor domain association, primary screening, Förster resonance energy transfer in intact living …; HEK cells, CFP/YFP FRET ICDI-IQ, plate reader, 10 min; percent FRET-ratio fall versus neutral wells; inhibition, % at 12.3 µM; 340,000 tested, 0.098% active; AID 743397;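 active = mean replicate inhibition of at least 30% and at least 1% of replicates passing that level; inconclusive = only one of the two criteria is met; inactive = neither criterion is met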;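 note: 0% = median of the neutral control wells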
DENV2 CPE rescue = DENV2-induced cell death inhibition | CPE inhibition, % at 9.99 µM | AID 651640 | 350,000 tested, 1.7% active | DENV2-infected cells, cytopathic effect rescue, plate reader; in the data active = CPE inhibition above about 20%, passing the limit was not always enough; inconclusive = no clear call, values can overlap the other calls; tested in BHK-21 cells;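 note: 0% = median of neutral control wells and 100% = median of positive control wells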
CASP6 VEID inh = inhibitors of human caspase-6; 350,000 tested, 0.53% active; purified caspase-6, Z-VEID-R110 cleavage fluorescence; inhibition, % at 12.5 µM;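 active = mean inhibition across replicates at least about 35%, with every replicate also reaching that limit, limit read from the data; inconclusive = only one of the two criteria met; inactive = neither criterion met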;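 note: 0% = median of neutral control wells and 100% = no fluorescence left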
Target sequence (P55212 24-179 limits assumed): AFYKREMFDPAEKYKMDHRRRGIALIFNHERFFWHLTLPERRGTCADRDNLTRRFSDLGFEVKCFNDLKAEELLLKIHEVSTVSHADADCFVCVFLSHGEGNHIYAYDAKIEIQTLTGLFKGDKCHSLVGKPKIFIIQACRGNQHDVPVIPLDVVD
Target sequence (P55212 194-293 limits assumed): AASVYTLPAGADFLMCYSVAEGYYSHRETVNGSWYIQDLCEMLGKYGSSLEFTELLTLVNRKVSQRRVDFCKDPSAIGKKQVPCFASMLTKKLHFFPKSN
Starred values were filed as active, the others as inactive. Compounds with a hit are over-represented: about 2% of the library has one in this group of screens.

Results for COc1ccc2c3c([nH]c2c1)[C@H](CO)N(Cc1cccc(Cl)c1)CC31CCN(C(C)=O)CC1 ?
Xi reactivation: 0.3; DENV2 CPE rescue: 11.3

What do the screens show for `CCCCn1c(N)c(N(CC)C(=O)c2cc(C)cc(C)c2)c(=O)[nH]c1=O`?
FN deposit inh: -1.9; Xi reactivation: 0.3; CaV13 ICDI inh: -2.1; DENV2 CPE rescue: 35.0*; CASP6 VEID inh: 4.1

What do the screens show for `Cc1noc(C)c1NC(=O)N(C)C[C@@H]1Oc2ccc(NC(=O)C3CCCCC3)cc2CC(=O)N([C@@H](C)CO)C[C@@H]1C`?
FN deposit inh: -4.6; Xi reactivation: -1.1; DENV2 CPE rescue: 30.9*; CASP6 VEID inh: 1.0

Results for Cc1ccc(-c2nc3ccccc3n2C(C(=O)NC(C)(C)C)C2CC2)cc1 (stereo not drawn) ?
FN deposit inh: 5.0; Xi reactivation: -0.1; CaV13 ICDI inh: -9.3; DENV2 CPE rescue: 31.1*; CASP6 VEID inh: -1.3

Results for C=CCC[C@@H](Cc1ccc(F)cc1)C(=O)OC[C@@H]1CCCN1C(=O)[C@H](CC=C)CC(=O)N[C@H](CO)Cc1ccccc1 ?
FN deposit inh: -3.2; Xi reactivation: 0.1; CaV13 ICDI inh: -5.0; DENV2 CPE rescue: 20.4*; CASP6 VEID inh: 0.6

How did N#Cc1c(SCC(=O)Nc2nccs2)sc2c(O)cc(=O)[nH]c12 do in these assays?
FN deposit inh: 8.3; Xi reactivation: 0.5; CaV13 ICDI inh: -3.9; DENV2 CPE rescue: -1.6; CASP6 VEID inh: 81.9*

How did Cc1ccc(-c2csc(NCCn3c(C)nc4cc(C(F)(F)F)ccc43)n2)cc1 do in these assays?
FN deposit inh: -6.2; Xi reactivation: 0.1; CaV13 ICDI inh: 2.3; DENV2 CPE rescue: 45.0*; CASP6 VEID inh: 0.6

How did O=C(O)CCNc1ccc(NCCC(=O)O)c2c1C(=O)c1ccccc1C2=O do in these assays?
FN deposit inh: 2.7; Xi reactivation: 0.1; CaV13 ICDI inh: -5.3; DENV2 CPE rescue: -2.8; CASP6 VEID inh: 70.1*

How did CCC(=O)N1C[C@@H](C)[C@@H](OC)CN(C)C(=O)c2ccc(NC(=O)C3CC3)cc2OC[C@H]1C do in these assays?
FN deposit inh: -6.4; Xi reactivation: 7.2; DENV2 CPE rescue: 8.0; CASP6 VEID inh: 4.1

Results for COc1ccc2c3c(n(C)c2c1)[C@H](CO)N(Cc1ccc2c(c1)OCO2)CC31CN(C)C1 ?
Xi reactivation: 0.2

How did O=C(Nc1ccccc1Cl)c1cc(C2CCCCN2C(=O)OCCF)on1 (stereo not drawn) do in these assays?
FN deposit inh: -4.0; Xi reactivation: 0.1; CaV13 ICDI inh: 1.5; DENV2 CPE rescue: -9.7; CASP6 VEID inh: 0.9

What do the screens show for `Cc1cccc(-c2ccc([C@H]3[C@@H](CO)N4CCCCN(C(=O)c5ccncc5)C[C@@H]34)cc2)c1`?
Xi reactivation: 0.5; DENV2 CPE rescue: 50.9*

How did Cc1nnc(NS(=O)(=O)c2ccc(N=Nc3ccc(N)nc3N)cc2)s1 do in these assays?
FN deposit inh: -6.6; Xi reactivation: 0.0; CaV13 ICDI inh: -6.5; DENV2 CPE rescue: -3.6; CASP6 VEID inh: 68.5*

How did Cc1ccc(C)c(S(=O)(=O)N2CCN(C(C)C(=O)Nc3ccccc3-c3ccccc3)CC2)c1 (stereo not drawn) do in these assays?
FN deposit inh: -0.1; Xi reactivation: -0.1; CaV13 ICDI inh: -3.6; DENV2 CPE rescue: -2.0; CASP6 VEID inh: 35.1*

What do the screens show for `CC(=O)N1CCCCN2[C@H](CO)[C@@H](c3ccc(C#Cc4ccccc4F)cc3)[C@H]2C1`?
Xi reactivation: 0.1; DENV2 CPE rescue: 24.4*; CASP6 VEID inh: -3.4

What do the screens show for `COCC(=O)Nc1ccc2c(c1)C(=O)N(C)C[C@H](OC)[C@@H](C)CN(C(=O)c1cnccn1)[C@@H](C)CO2`?
FN deposit inh: -3.1; Xi reactivation: 0.0; DENV2 CPE rescue: -0.8; CASP6 VEID inh: -1.9

Results for Cc1ccc(S(=O)(=O)N2CC[C@@H]3[C@H](CO)Nc4ccc(-c5ccccc5F)cc4[C@@H]32)cc1 ?
FN deposit inh: -3.8; Xi reactivation: -0.1; DENV2 CPE rescue: 147.2*; CASP6 VEID inh: -4.2

What do the screens show for `CCOC(=O)C(=C1Nc2ccccc2N1)n1c(-c2cnccn2)nc2ccccc21`?
FN deposit inh: -6.7; Xi reactivation: -0.1; CaV13 ICDI inh: -9.0; DENV2 CPE rescue: 57.3*; CASP6 VEID inh: 0.2

How did C[C@H]1CN([C@@H](C)CO)C(=O)c2cccc(NC(=O)Nc3ccc(F)cc3)c2O[C@@H]1CN(C)Cc1ccc(Oc2ccccc2)cc1 do in these assays?
Xi reactivation: 0.0; DENV2 CPE rescue: -1.3; CASP6 VEID inh: 0.1

What do the screens show for `O=C(C[C@@H]1C=C[C@H](NC(=O)Cc2ccccn2)[C@@H](CO)O1)NCCCN1CCOCC1`?
FN deposit inh: 0.5; Xi reactivation: -0.3; DENV2 CPE rescue: -4.3; CASP6 VEID inh: -4.2

How did CNC[C@@H]1OCCCC[C@H](C)Oc2ccc(NS(=O)(=O)c3ccc(F)cc3)cc2C(=O)N([C@@H](C)CO)C[C@H]1C do in these assays?
FN deposit inh: -2.0; Xi reactivation: 0.2

Results for O=S(c1ccccc1O)S(=O)c1ccccc1O (stereo not drawn) ?
FN deposit inh: -1.3; Xi reactivation: -0.2; CaV13 ICDI inh: -2.7; DENV2 CPE rescue: -4.6; CASP6 VEID inh: 62.4*

What do the screens show for `O=C1c2ccccc2C(=O)C1(CO)c1ccccc1`?
Xi reactivation: 0.0; CaV13 ICDI inh: -6.1; DENV2 CPE rescue: 10.5; CASP6 VEID inh: 38.4*

How did O=S(=O)(O)c1cc(O)c(N=Nc2ccc(O)cc2O)c2ccccc12 do in these assays?
FN deposit inh: -0.2; Xi reactivation: 0.0; CaV13 ICDI inh: -7.1; DENV2 CPE rescue: 1.1; CASP6 VEID inh: 52.0*

How did Cc1ccc(CN(C)C[C@H]2OCc3cn(nn3)CCCC(=O)N([C@H](C)CO)C[C@@H]2C)cc1 do in these assays?
FN deposit inh: -5.0; Xi reactivation: 0.0

What do the screens show for `Cc1nnc(NS(=O)(=O)c2ccc(N)cc2)s1`?
FN deposit inh: -10.8; Xi reactivation: 0.1; CaV13 ICDI inh: -4.5; DENV2 CPE rescue: -3.0; CASP6 VEID inh: 5.2

What do the screens show for `COc1cc(/C=C2\C(=O)NN(c3ccccc3)C2=O)cc([N+](=O)[O-])c1O`?
Xi reactivation: 0.0; CaV13 ICDI inh: -6.1; DENV2 CPE rescue: 4.4; CASP6 VEID inh: 27.1

How did N#Cc1ccccc1Sc1ccccc1C(=O)OCC(=O)NC12CC3CC(CC(C3)C1)C2 do in these assays?
FN deposit inh: 5.0; Xi reactivation: 0.0; CaV13 ICDI inh: -17.7

How did Cc1cccn2c(=O)c(/C=C(\C#N)C(=O)NC3CCS(=O)(=O)C3)c(N3CCC(C(N)=O)CC3)nc12 (stereo not drawn) do in these assays?
FN deposit inh: -13.1; Xi reactivation: 0.0; CaV13 ICDI inh: active; DENV2 CPE rescue: 0.8; CASP6 VEID inh: -0.1

Results for CO[C@@H]1CN(C)C(=O)c2ccc(NC(C)=O)cc2OC[C@@H](C)NC[C@@H]1C ?
FN deposit inh: 5.6; Xi reactivation: 0.0; DENV2 CPE rescue: -12.1
